Test results from ChEMBL document CHEMBL1126775, “A pharmacological, crystallographic, and quantum chemical study of new inotropic agents” (J Med Chem, 1993).
Where “and” joins values, the source holds several entries; their conditions need not be identical. Equal entries are not always repeated.

How the values were obtained:
[1] = Logarithm of the sum of contributions of each atom to the total lipophilicity of the molecule; assay type: physicochemical; conditions: octanol/water
[2] = organism: Cavia porcellus; assay: Effect on inotropic response to 10 e-4 8-phenyltheophylline in electrically driven left atrium from reserpine-treated guinea pigs; assay type: functional, Cardiac atrium
Procedure, shortened: (§1)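 Paced left atrium (1.5 Hz, 0.5 g load) from reserpine-pretreated guinea pigs. Test agent (10^-4 or 5×10^-5 M) added to perfusion 10 min before cumulative 8-phenyltheophylline (10^-6–10^-4 M). Developed tension as % increase over control. Mean ± SEM of four assays from four experiments; Student's t test against atria without the test agent.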

[3] = organism: Cavia porcellus; assay: Effect on inotropic response to 10 e-4 8-phenyltheophylline in electrically driven left atrium from reserpine-treated guinea pigs at 5 x 10 e-5 M; assay type: functional, Cardiac atrium; procedure, shortened: as §1
[4] = organism: Cavia porcellus; assay: Effect on inotropic response to 10 e-5 8-phenyltheophylline in electrically driven left atrium from reserpine-treated guinea pigs; assay type: functional, Cardiac atrium; procedure, shortened: as §1
[5] = organism: Cavia porcellus; assay: Effect on inotropic response to 10 e-5 8-phenyltheophylline in electrically driven left atrium from reserpine-treated guinea pigs at 10 e-4 M; assay type: functional, Cardiac atrium; procedure, shortened: as §1
[6] = organism: Cavia porcellus; assay: Effect on inotropic response to 10 e-5 8-phenyltheophylline in electrically driven left atrium from reserpine-treated guinea pigs at 5 x 10 e-5 M; assay type: functional, Cardiac atrium; procedure, shortened: as §1
[7] = organism: Cavia porcellus; assay: Effect on inotropic response to 10 e-6 8-phenyltheophylline in electrically driven left atrium from reserpine-treated guinea pigs; assay type: functional, Cardiac atrium; procedure, shortened: as §1
[8] = organism: Cavia porcellus; assay: Effect on inotropic response to 10 e-6 8-phenyltheophylline in electrically driven left atrium from reserpine-treated guinea pigs at 10 e-4 M; assay type: functional, Cardiac atrium; procedure, shortened: as §1
[9] = organism: Cavia porcellus; assay: Effect on inotropic response to 10 e-6 8-phenyltheophylline in electrically driven left atrium from reserpine-treated guinea pigs at 5 x 10 e-5 M; assay type: functional, Cardiac atrium; procedure, shortened: as §1
[10] = organism: Cavia porcellus; assay: Effect on inotropic response to 3 x 10 e-5 8-phenyltheophylline in electrically driven left atrium from reserpine-treated guinea pigs; assay type: functional, Cardiac atrium; procedure, shortened: as §1
[11] = organism: Cavia porcellus; assay: Effect on inotropic response to 3 x 10 e-5 8-phenyltheophylline in electrically driven left atrium from reserpine-treated guinea pigs at 10 e-4 M; assay type: functional, Cardiac atrium; procedure, shortened: as §1
[12] = organism: Cavia porcellus; assay: Effect on inotropic response to 3 x 10 e-6 8-phenyltheophylline in electrically driven left atrium from reserpine-treated guinea pigs; assay type: functional, Cardiac atrium; procedure, shortened: as §1
[13] = organism: Cavia porcellus; assay: Effect on inotropic response to 3 x 10 e-6 8-phenyltheophylline in electrically driven left atrium from reserpine-treated guinea pigs at 10 e-4 M; assay type: functional, Cardiac atrium; procedure, shortened: as §1
[14] = organism: Cavia porcellus; assay: Effect on inotropic response to 3 x 10 e-6 8-phenyltheophylline in electrically driven left atrium from reserpine-treated guinea pigs at 5 x 10 e-5 M; assay type: functional, Cardiac atrium; procedure, shortened: as §1
[15] = organism: Cavia porcellus; assay: Effect on inotropic response to 3x 10 e-5 8-phenyltheophylline in electrically driven left atrium from reserpine-treated guinea pigs at 5 x 10 e-5 M; assay type: functional, Cardiac atrium; procedure, shortened: as §1
[16] = organism: Cavia porcellus; assay: Effect on contractile force of spontaneously beating atria from reserpine treated guinea pigs at the concentration of 10 e-3 M (negative ionotropic effect); assay type: functional
[17] = organism: Cavia porcellus; assay: Effect on contractile force of spontaneously beating atria from reserpine treated guinea pigs at the concentration of 10 e-5 M (negative ionotropic effect); assay type: functional
[18] = organism: Cavia porcellus; assay: Effect on contractile force of spontaneously beating atria from reserpine treated guinea pigs at the concentration of 2 x 10 e-3 M (negative ionotropic effect); assay type: functional
[19] = organism: Cavia porcellus; assay: Effect on contractile force of spontaneously beating atria from reserpine treated guinea pigs at the concentration of 5x 10 e-4 M (negative ionotropic effect); assay type: functional
[20] = organism: Cavia porcellus; assay: Effect on contractile force of spontaneously beating atria from reserpine treated guinea pigs at the concentration of 5x 10 e-5 M (negative ionotropic effect); assay type: functional
[21] = organism: Cavia porcellus; assay: Effect on frequency rate of spontaneously beating atria from reserpine treated guinea pigs at the concentration of 10 e-3 M (negative chronotropic ionotropic effect); assay type: functional
[22] = organism: Cavia porcellus; assay: Effect on frequency rate of spontaneously beating atria from reserpine treated guinea pigs at the concentration of 10 e-4 M (negative chronotropic ionotropic effect); assay type: functional
[23] = organism: Cavia porcellus; assay: Effect on frequency rate of spontaneously beating atria from reserpine treated guinea pigs at the concentration of 2 x 10 e-3 M (negative chronotropic ionotropic effect); assay type: functional
[24] = organism: Cavia porcellus; assay: Effect on frequency rate of spontaneously beating atria from reserpine treated guinea pigs at the concentration of 5 x 10 e-4 M (negative chronotropic ionotropic effect); assay type: functional
[25] = organism: Cavia porcellus; assay: Effect on inotropic response to 10 e-4 8-phenyltheophylline in electrically driven left atrium from reserpine-treated guinea pigs at 10 e-4 M; assay type: functional, Cardiac atrium; procedure, shortened: as §1
[26] = organism: Cavia porcellus; assay: Effect on contractile force of spontaneously beating atria from reserpine treated guinea pigs at the concentration of 10 e-4 M (negative ionotropic effect); assay type: functional
[27] = organism: Cavia porcellus; assay: Effect on frequency rate of spontaneously beating atria from reserpine treated guinea pigs at the concentration of 5 x 10 e-5 M (negative chronotropic ionotropic effect)
[28] = organism: Cavia porcellus; assay: Inotropic effect in electrically driven left atrium from reserpine-treated guinea pig at the concentration of 10 e-4 M; assay type: functional, Cardiac atrium
Procedure, shortened: (§2)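 Atria from reserpine-pretreated guinea pigs (2 mg/kg ip, 48 and 24 h), tyramine-unresponsive only. Left atrium loaded 0.5 g, paced at 1.5 Hz with 3-ms square pulses at 10–20% above threshold. Equilibrated 90 min. Agents added cumulatively, 5 min per concentration. Isometric developed tension expressed as % increase over control.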

[29] = organism: Cavia porcellus; assay: Inotropic effect in electrically driven left atrium from reserpine-treated guinea pig at the concentration of 10 e-5 M; assay type: functional, Cardiac atrium; procedure, shortened: as §2
[30] = organism: Cavia porcellus; assay: Inotropic effect in electrically driven left atrium from reserpine-treated guinea pig at the concentration of 2 x 10 e-3 M; assay type: functional, Cardiac atrium; procedure, shortened: as §2
[31] = organism: Cavia porcellus; assay: Inotropic effect in electrically driven left atrium from reserpine-treated guinea pig at the concentration of 5 x 10 e-4 M; assay type: functional, Cardiac atrium; procedure, shortened: as §2
[32] = organism: Cavia porcellus; assay: Inotropic effect in electrically driven left atrium from reserpine-treated guinea pig at the concentration of 5 x 10 e-5 M; assay type: functional, Cardiac atrium; procedure, shortened: as §2
[33] = organism: Cavia porcellus; assay: Inotropic effect in electrically driven left atrium from reserpine-treated guinea pig at the concentration of 10 e-3 M; assay type: functional, Cardiac atrium; procedure, shortened: as §2
[34] = organism: Cavia porcellus; assay: Effect on contractile force of spontaneously beating atria from reserpine treated guinea pigs at the concentration of 10 e-3 M; assay type: functional
[35] = organism: Cavia porcellus; assay: Effect on contractile force of spontaneously beating atria from reserpine treated guinea pigs at the concentration of 10 e-4 M; assay type: functional
[36] = organism: Cavia porcellus; assay: Effect on contractile force of spontaneously beating atria from reserpine treated guinea pigs at the concentration of 10 e-5 M; assay type: functional
[37] = organism: Cavia porcellus; assay: Effect on contractile force of spontaneously beating atria from reserpine treated guinea pigs at the concentration of 2 x 10 e-3 M; assay type: functional
[38] = organism: Cavia porcellus; assay: Effect on contractile force of spontaneously beating atria from reserpine treated guinea pigs at the concentration of 5x 10 e-4 M; assay type: functional
[39] = organism: Cavia porcellus; assay: Effect on contractile force of spontaneously beating atria from reserpine treated guinea pigs at the concentration of 5x 10 e-5 M; assay type: functional
[40] = organism: Cavia porcellus; assay: Effect on frequency rate of spontaneously beating atria from reserpine treated guinea pigs at the concentration of 10 e-3 M; assay type: functional
[41] = organism: Cavia porcellus; assay: Effect on frequency rate of spontaneously beating atria from reserpine treated guinea pigs at the concentration of 10 e-4 M; assay type: functional
[42] = organism: Cavia porcellus; assay: Effect on frequency rate of spontaneously beating atria from reserpine treated guinea pigs at the concentration of 10 e-5 M; assay type: functional
[43] = organism: Cavia porcellus; assay: Effect on frequency rate of spontaneously beating atria from reserpine treated guinea pigs at the concentration of 2 x 10 e-3 M; assay type: functional
[44] = organism: Cavia porcellus; assay: Effect on frequency rate of spontaneously beating atria from reserpine treated guinea pigs at the concentration of 5 x 10 e-4 M; assay type: functional
[45] = organism: Cavia porcellus; assay: Effect on contractile force of spontaneously beating atria from reserpine treated guinea pigs at the concentration of 10 e-5 M; arrhythmias; assay type: functional

| logP [1] | SMILES | Increase [16] | Increase [18] | Increase [19] | Increase [20] | Increase [21] | Increase [22] | Increase [23] | Increase [24] | Increase [26] | Increase [27] | Increase [36] | Increase [39] | Increase [42] | also measured |
| --- | --- | --- | --- | --- | --- | --- | --- | --- | --- | --- | --- | --- | --- | --- | --- |
| 3.82 | O=C(c1ccccc1)c1ccc(O)nc1-c1ccccc1 | -43.71% | -46.27% | -38.32% | -7.3% | -32.89% | -14.92% | -40.57% | -24.37% | -24.76% | -4.26% and -9.3% |  |  |  | Increase [2]: 20.81%; Increase [3]: 25.91%; Increase [4]: 11.19%; Increase [5]: 18.78%; Increase [6]: 14.44%; Increase [7]: 4.27%; Increase [8]: 4.56%; Increase [9]: 5.7%; Increase [10]: 14.72%; Increase [11]: 20.17%; Increase [12]: 7.33%; Increase [13]: 11.38%; Increase [14]: 8.13%; Increase [15]: 17.41%; Increase [17]: -2.67%; Increase [25]: 27.05% |
| 2.89 | Cc1[nH]c(=O)c(C#N)cc1-c1ccncc1 [MILRINONE] |  |  |  |  |  |  |  |  |  |  | 18.25% | 31.32% | 16.41% and 28.1% | Increase [28]: 34.61%; Increase [29]: 13.25%; Increase [30]: 37.95%; Increase [31]: 44.72%; Increase [32]: 22.83%; Increase [33]: 41.96%; Increase [34]: 33.09%; Increase [35]: 38.76%; Increase [37]: 29.31%; Increase [38]: 46.52%; Increase [40]: 39.2%; Increase [41]: 35.26%; Increase [43]: 31.79%; Increase [44]: 43.96% |
|  | CC(C)(C)C(=O)c1cc(C#N)c(O)nc1C(C)(C)C | -81.39% | -89.11% | -66.56% |  | -14.41% | -0.44% | -15.71% | -6.73% | -16.07% |  | 7.34% | 11.34% | 2.98% and 0.28% |  |
|  | O=C(O)c1cc2c(nc1O)CCCC2=O |  |  |  |  |  |  |  |  |  |  |  |  |  | Increase [45]: arrhythmias |
|  | N#Cc1cc(C(=O)c2ccccc2)c(-c2ccccc2)nc1O | -35.54% | -39.43% | -32.19% | -6.67% | -8.29% | -3.36% | -9.96% | -6.26% | -22.26% | -3.01% | 1.22% |  | 0.5% |  |
